Experimental data from the EternaBench riboswitch data.

Test system: MS2 coat protein
Test: apparent Kd, MS2 coat protein; higher = weaker binding; RNA-MaP array; FMN 200 µM where present
How it was run: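 The apparent Kd is reported as the median of filtered per-cluster binding-curve fits. To get these curves, designs transcribed by stalled E. coli RNA polymerase on Illumina sequencing-chip clusters were titrated with SNAP-549-labelled MS2 coat protein from 0.7 or 1.5 nM, doubling to 3 µM. Titrations were run without and then with constant ligand in 100 mM Tris-HCl pH 7.5, 80 mM KCl, 4 mM MgCl2, BSA, DTT, yeast tRNA and Tween-20, and green signal was normalised to red-channel RNA signal and control-cluster median Fmax.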

[1] = designed as: ON switch for flavin mononucleotide, no ligand
[2] = ligand present: flavin mononucleotide, designed as: ON switch for flavin mononucleotide
[3] = designed as: OFF switch for flavin mononucleotide, no ligand
[4] = ligand present: flavin mononucleotide, designed as: OFF switch for flavin mononucleotide

| Sequence | apparent Kd [1] | apparent Kd [2] | apparent Kd [3] | apparent Kd [4] |
| --- | --- | --- | --- | --- |
| CUAGCUUGCACAGGAUAUAGGCUCGGAGCUUACAUGAGGAUCACCCAUGUAGUGCGAGUGAAGCACUAGAAGGGUGAUGGGUAG | 40.4 nM | 22.8 nM | – | – |
| CUAGUUGUCGCAGGAUAUGCCCGCUGGUUGGAGGCAGAAGGGUGACACCAAAUAUUAUACAUGAGGAUCACCCAUGUCGCCAAC | 17.9 nM | 19.3 nM | – | – |
| CUAUGACGAAUAGGAUAUUCGAUCAAAAGGAUAGAAGAAGGGUUACAUGAGGAUCACCCAUGUAUGCACAUGAGGAUCCCUUAG | – | – | 193 nM | 219 nM |
| CUAUUGAUAACAGGAUAUAUGAGUCCUACAUGAGGAUCACCCAUGUAGGUGAUCAGCCGUGAUUAGUAGAAGGGUUAUCAAUAG | 12.7 nM | 6.63 nM | – | – |
| CUCAAACAUGAGGAUCACCCAUGUGUUGUCAUGGGAGGAUAUCUAAGUUCAUUGUAUUCGGGAGAAGGCCUAUGUC | 503 nM | 46.5 nM | – | – |
| CUCAAACAUGAGGAUCACCCAUGUGUUGUCAUGGGAGGAUAUCUAAGUUCGUUGUAUUCGGGAGAAGGCCUAUGUC | 258 nM | 55.1 nM | – | – |
| CUCAGCUCGUCAGGAUAUACGUCACUGCGUCAGCAGUGUGGUAAGAUCACAUGAGGAUCACCCAUGUAGAAGGGACGAGCUGAU | – | – | 13.7 nM | 278 nM |
| CUCAUGUCAGGAUAUCAGUAGUAAAAAAAAAAAAUUACUACUGAGAAGGGACAUGAGGAUCACCCAUGUCACUU | – | – | 27.1 nM | 28.7 nM |
| CUCAUGUGAGGAUAUCAGUAGUGAUACGAUAGUAUUACUGCUGAGAAGGUACAUGAGGAUCACCCAUGUUCCUC | – | – | 26.9 nM | 37.8 nM |
| CUCAUGUUAGGAUAUGCGCUCGACGUAGUGGUUGAGCUCUAGCAGAAGGAACAUGAGGAUCACCCAUGUUUGCA | – | – | 68.5 nM | 21.3 nM |
| CUCAUUAGUCAGGAUAUCGUGUGGGUAAUUGUACGAGAAGGGACGACAUGAGGAUCACCCAUGUGGUCUUUGAG | – | – | 71 nM | 317 nM |
| CUCCGUGGCGAGAAGGACGGAAUUUAAGGUUCUGUAGGAUAUCGAAACAUGAGGAUCACCCAUGUAUUGAUCGGGUGCAGUGUG | – | – | 26.9 nM | 32.2 nM |
| CUCCUCCUGGUCAGGAUAUGAGCUUUAUCGGAUAUUCAGAAGGGACAUGAGGAUCACCCAUGUAACGUCGCUGG | – | – | 14.8 nM | 17.2 nM |
| CUCUUGUCAGGAUAUUAUGGACGAUAGCAGGGCUACGUCAGUGAGAAGGGACAUGAGGAUCACCCAUGUAAAAU | – | – | 83.6 nM | 55.2 nM |
| CUCUUGUUAGGAUAUCAAACCGGCGGCGGAGCCGCCGGAAGUGAGAAGGGACAUGAGGAUCACCCAUGUAAGAA | – | – | 71.5 nM | 312 nM |
| CUGACAGCGCAGAAGGGAGAUCCUACAUGAGGAUCACCCAUGUGGGCUCUCAGGAUAUGCACGUGUAUGCUGAAAGUAGCAUUG | 17.2 nM | 7.17 nM | – | – |
| CUGACGUCAGGAUAUCUGAUGUCUAACUUCGGUUAGACAUCAGAGAAGGGACAUGAGGAUCACCCAUGUCAGAG | – | – | 28.7 nM | 23.1 nM |
| CUGAGCUGAGGAUAUACAUGAGGAUCACCCAUGUGUUCGAGCUUGCGUACAGGCAGAUGUAGAAGGCAGUUCGG | – | – | 26.7 nM | 99.3 nM |
| CUGAGGAAAGGAUAUACAUCAAACUCCUCAUCCUCGAAAGAACAUGAGGAUCACCCAUGUAGAAGGUUCGCGGU | – | – | 37.2 nM | 29.8 nM |
| CUGAGGUCAGGAUAUGCAUGGCGGGACUUGCGUCGUGGCGUGCAGAAGGGACAUGAGGAUCACCCAUGUGGAGC | – | – | 86.7 nM | 249 nM |
| CUGAUGUAAGGAUAUGUGUAGAAAUCAAAUCGGAUAUUCUAACAGAAGGUACAUGAGGAUCACCCAUGUGAGAA | – | – | 39.7 nM | 71.2 nM |

| Sequence | apparent Kd [1] | apparent Kd [2] | apparent Kd [3] | apparent Kd [4] |
| --- | --- | --- | --- | --- |
| CUGAUGUGAGGAUAUGUGAUCUGCCUUCUAUAUAGAUGAUUACAGAAGGCACAUGAGGAUCACCCAUGUAGAUC | – | – | 74.7 nM | 62.6 nM |
| CUGCUCCGUGUAGGAUAUCCGGGCAACCAAUCCGGAGAAGGACAUGAGGAUCACCCAUGUAUGUUAUUAUCACGUGAAGCGUCC | – | – | 23 nM | 25.3 nM |
| CUGGGCGGAGGAUAUGCGGGUUGGGCUUUUGUUCGGCUGGGACAUGAGGAUCACCCAUGUAGAAGGUUGUUCGG | – | – | 168 nM | 124 nM |
| CUGGUGUGAGGAUAUCAAAGACCUCGGGAAAGAACCGAGAAUGAGAAGGCACAUGAGGAUCACCCAUGUAACAA | – | – | 18.2 nM | 30.7 nM |
| CUGGUUCUCGUAGGAUAUGUAGGAUAUGCCUACAUGAGGAUCACCCAUGUUCGCAUGGCAGAAGGACAGAAGGACGAUCACCAG | 55.6 nM | 15.4 nM | – | – |
| CUGGUUGUCGAGGAUAUGUCCCGGCUCGCUGUCGCAGAAGGCGACACAUGAGGAUCACCCAUGUCGGUUCGCGU | – | – | 34.6 nM | 30.5 nM |
| CUGGUUGUCGUAGGAUAUGUAGGAUAUUCCUACAUGAGGAUCACCCAUGUUCGCAUGGAAGAAGGACAGAAGGACGAUGACCAC | 930 nM | 23.2 nM | – | – |
| CUGUCGAUAUCAGGAUAUCGUUUACAUACAUGAGGAUCACCCAUGUUGACAUGGAGCAUAAUUUGCGAGAAGGGAUAACGAUAG | 23.5 nM | 14.3 nM | – | – |
| CUGUGACGGUGCGCAAGUGUACGUAGAAGGGUCACAUGAGGAUCACCCAUGUGGGCCUGCGAGUGACAGGAUAUACGUGCGUGC | – | – | 6.39 nM | 12.4 nM |
| CUGUUAUAGAUCCAGAAUUACAACAUGAGGAUCACCCAUGUGCAGGAUAUCGGGUUGAUAGGCGCCGAGAAGGGUAUAGUCACG | – | – | 60.2 nM | 61.6 nM |
| CUGUUAUUGAUCCAUUUUUUCAACAUGAGGAUCACCCAUGUGCAGGAUAUCGUGAUUAUUAUCAACGAGAAGGGCAGAUUCACG | – | – | 74 nM | 178 nM |
| CUGUUUUUCGCAGGAUAUGCUCCUCCUUUAUUAGCAGAAGGGCGUUAAACAUGAGGAUCACCCAUGUAUGGUAAUGACAUUUUC | – | – | 33.6 nM | 209 nM |
| CUUAUGUGAGGAUAUCAGUAGUAAAAAAAUAAAAUUACUACUGAGAAGGCACAUGAGGAUCACCCAUGUUCCUC | – | – | 115 nM | 429 nM |
| CUUCUUGGGCAAGGAUAUCCUGUGCGGUUCCGGCUCGUGUCUGUCACAUGAGGAUCACCCAUGUGGGAGAAGGUGCCUGCGGUC | – | – | 6.15 nM | 6.79 nM |
| CUUGAAUAAGUGAGGAUAUACUGUUAGUAAUGAUUGUAGAAGGUACAUGAGGAUCACCCAUGUUUAUUCAUAAU | – | – | 18.2 nM | 18.3 nM |
| CUUGUGUAAGGAUAUCGAGUAGAACGCUCGAGUUCUGAGCUCGAGAAGGUACAUGAGGAUCACCCAUGUUAAAA | – | – | 40.1 nM | 66.2 nM |
| CUUUAACACCAGAAGGACAUGAGGAUCACCCAUGUAGGAUAUGGGACUCCUAGUAGGCAUAUUGUGCUUCCGGUAGGACAAGGA | 478 nM | 62.2 nM | – | – |
| CUUUAGUGAGGAUAUCAGUAGUAAUACAAUAGUAUUACUACUGAGAAGGCACAUGAGGAUCACCCAUGUUUCUC | – | – | 31 nM | 136 nM |
| CUUUAGUGAGGAUAUCAGUGGUAAUACAAUAGUAUUACUACUGAGAAGGCACAUGAGGAUCACCCAUGUUCCUC | – | – | 26.6 nM | 155 nM |
| CUUUAGUGAGGAUAUCUGGCUUCGAUCGUGAGAUCGAGGCUAGAGAAGGCACAUGAGGAUCACCCAUGUUCCUC | – | – | 40.1 nM | 439 nM |
| CUUUAGUGAGGAUAUCUGGCUUCGAUCGUGAGAUCGAGGCUAGAGAAGGCACAUGAGGAUCACCCAUGUUCCUU | – | – | 15.4 nM | 34.7 nM |
